Measurements published in ChEMBL document CHEMBL3046880, “Syntheses and herbicidal activities of novel triazolinone derivatives” (J Agric Food Chem, 2008).

Key:
Assay type in all cases: functional
Brassica juncea [1] = experiment: Herbicidal activity against Brassica juncea assessed as growth inhibition at 150 g of active ingredient/ha administered using post-emergence treatment measured 15 days post treatment protocol under greenhouse conditions
Outline: (§1)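 Test agents were formulated as 100 g/L emulsified concentrates (DMF solvent, TW-80 emulsifier), diluted with water and sprayed postemergence on pot-grown weeds. Seeds were sown 1-3 cm deep in clay soil (pH 6.5, 1.6% organic matter, 37.3% clay, CEC […]) and grown at 15–30 °C in a greenhouse. Dicots were treated at the two-leaf stage. Untreated and DMF-treated plants served as controls. Activity was scored visually 15 days after treatment.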

Setaria viridis [2] = experiment: Herbicidal activity against Setaria viridis (green foxtail) assessed as growth inhibition at 150 g of active ingredient/ha administered using post-emergence treatment measured 15 days post treatment protocol under greenhouse conditions; outline: as §1
Echinochloa crus-galli [3] = experiment: Herbicidal activity against Echinochloa crus-galli (barnyard grass) assessed as growth inhibition at 150 g of active ingredient/ha administered using post-emergence treatment measured 15 days post treatment protocol under greenhouse conditions; outline: as §1
Setaria viridis [4] = experiment: Herbicidal activity against Setaria viridis (green foxtail) assessed as growth inhibition at 75 g of active ingredient/ha administered using post-emergence treatment measured 15 days post treatment protocol under greenhouse conditions; outline: as §1
Setaria viridis [5] = experiment: Herbicidal activity against Setaria viridis (green foxtail) assessed as growth inhibition at 37.5 g of active ingredient/ha administered using post-emergence treatment measured 15 days post treatment protocol under greenhouse conditions; outline: as §1
Digitaria sanguinalis [6] = experiment: Herbicidal activity against Digitaria sanguinalis (hairy crabgrass) assessed as growth inhibition at 75 g of active ingredient/ha administered using post-emergence treatment measured 15 days post treatment protocol under greenhouse conditions; outline: as §1
Digitaria sanguinalis [7] = experiment: Herbicidal activity against Digitaria sanguinalis (hairy crabgrass) assessed as growth inhibition at 37.5 g of active ingredient/ha administered using post-emergence treatment measured 15 days post treatment protocol under greenhouse conditions; outline: as §1
Brassica juncea [8] = experiment: Herbicidal activity against Brassica juncea assessed as growth inhibition at 37.5 g of active ingredient/ha administered using post-emergence treatment measured 15 days post treatment protocol under greenhouse conditions; outline: as §1
Senna tora [9] = experiment: Herbicidal activity against Senna tora assessed as growth inhibition at 150 g of active ingredient/ha administered using post-emergence treatment measured 15 days post treatment protocol under greenhouse conditions; outline: as §1
Senna tora [10] = experiment: Herbicidal activity against Senna tora assessed as growth inhibition at 75 g of active ingredient/ha administered using post-emergence treatment measured 15 days post treatment protocol under greenhouse conditions; outline: as §1
Senna tora [11] = experiment: Herbicidal activity against Senna tora assessed as growth inhibition at 37.5 g of active ingredient/ha administered using post-emergence treatment measured 15 days post treatment protocol under greenhouse conditions; outline: as §1
Chenopodium album [12] = experiment: Herbicidal activity against Chenopodium album assessed as growth inhibition at 75 g of active ingredient/ha administered using post-emergence treatment measured 15 days post treatment protocol under greenhouse conditions; outline: as §1
Chenopodium album [13] = experiment: Herbicidal activity against Chenopodium album assessed as growth inhibition at 37.5 g of active ingredient/ha administered using post-emergence treatment measured 15 days post treatment protocol under greenhouse conditions; outline: as §1
Chenopodium album [14] = experiment: Herbicidal activity against Chenopodium album assessed as growth inhibition at 150 g of active ingredient/ha administered using post-emergence treatment measured 15 days post treatment protocol under greenhouse conditions; outline: as §1
Amaranthus retroflexus [15] = experiment: Herbicidal activity against Amaranthus retroflexus assessed as growth inhibition at 150 g of active ingredient/ha administered using post-emergence treatment measured 15 days post treatment protocol under greenhouse conditions; outline: as §1
Digitaria sanguinalis [16] = experiment: Herbicidal activity against Digitaria sanguinalis (hairy crabgrass) assessed as growth inhibition at 150 g of active ingredient/ha administered using post-emergence treatment measured 15 days post treatment protocol under greenhouse conditions; outline: as §1
Echinochloa crus-galli [17] = experiment: Herbicidal activity against Echinochloa crus-galli (barnyard grass) assessed as growth inhibition at 75 g of active ingredient/ha administered using post-emergence treatment measured 15 days post treatment protocol under greenhouse conditions; outline: as §1
Echinochloa crus-galli [18] = experiment: Herbicidal activity against Echinochloa crus-galli (barnyard grass) assessed as growth inhibition at 37.5 g of active ingredient/ha administered using post-emergence treatment measured 15 days post treatment protocol under greenhouse conditions; outline: as §1
Portulaca oleracea [19] = experiment: Herbicidal activity against Portulaca oleracea assessed as growth inhibition at 150 g of active ingredient/ha administered using post-emergence treatment measured 15 days post treatment protocol under greenhouse conditions; outline: as §1
Portulaca oleracea [20] = experiment: Herbicidal activity against Portulaca oleracea assessed as growth inhibition at 75 g of active ingredient/ha administered using post-emergence treatment measured 15 days post treatment protocol under greenhouse conditions; outline: as §1
Portulaca oleracea [21] = experiment: Herbicidal activity against Portulaca oleracea assessed as growth inhibition at 37.5 g of active ingredient/ha administered using post-emergence treatment measured 15 days post treatment protocol under greenhouse conditions; outline: as §1
Cerastium arvense [22] = experiment: Herbicidal activity against Cerastium arvense assessed as growth inhibition at 150 g of active ingredient/ha administered using post-emergence treatment measured 15 days post treatment protocol under greenhouse conditions; outline: as §1
Cerastium arvense [23] = experiment: Herbicidal activity against Cerastium arvense assessed as growth inhibition at 75 g of active ingredient/ha administered using post-emergence treatment measured 15 days post treatment protocol under greenhouse conditions; outline: as §1
Cerastium arvense [24] = experiment: Herbicidal activity against Cerastium arvense assessed as growth inhibition at 37.5 g of active ingredient/ha administered using post-emergence treatment measured 15 days post treatment protocol under greenhouse conditions; outline: as §1
Eclipta prostrata [25] = experiment: Herbicidal activity against Eclipta prostrata assessed as growth inhibition at 75 g of active ingredient/ha administered using post-emergence treatment measured 15 days post treatment protocol under greenhouse conditions; outline: as §1
Eclipta prostrata [26] = experiment: Herbicidal activity against Eclipta prostrata assessed as growth inhibition at 37.5 g of active ingredient/ha administered using post-emergence treatment measured 15 days post treatment protocol under greenhouse conditions; outline: as §1
Amaranthus retroflexus [27] = experiment: Herbicidal activity against Amaranthus retroflexus assessed as growth inhibition at 75 g of active ingredient/ha administered using post-emergence treatment measured 15 days post treatment protocol under greenhouse conditions; outline: as §1
Amaranthus retroflexus [28] = experiment: Herbicidal activity against Amaranthus retroflexus assessed as growth inhibition at 37.5 g of active ingredient/ha administered using post-emergence treatment measured 15 days post treatment protocol under greenhouse conditions; outline: as §1
Brassica juncea [29] = experiment: Herbicidal activity against Brassica juncea assessed as growth inhibition at 75 g of active ingredient/ha administered using post-emergence treatment measured 15 days post treatment protocol under greenhouse conditions; outline: as §1

Measured: growth inhibition (GI)

Cc1nn(-c2cc(NS(C)(=O)=O)c(Cl)cc2Cl)c(=O)n1C(F)F [SULFENTRAZONE]
<50%: Echinochloa crus-galli [3] | Setaria viridis [5] | Digitaria sanguinalis [16]
50%: Setaria viridis [4] | Digitaria sanguinalis [6] | Digitaria sanguinalis [7] | Echinochloa crus-galli [17] | Echinochloa crus-galli [18]
100%: Brassica juncea [1] | Chenopodium album [12] | Chenopodium album [13] | Chenopodium album [14] | Amaranthus retroflexus [15] | Portulaca oleracea [19] | Portulaca oleracea [20] | Portulaca oleracea [21] | Cerastium arvense [22] | Cerastium arvense [23] | Eclipta prostrata [25] | Eclipta prostrata [26] | Amaranthus retroflexus [27] | Amaranthus retroflexus [28] | Brassica juncea [29]
>80%: Setaria viridis [2] | Brassica juncea [8] | Senna tora [9] | Senna tora [10] | Senna tora [11] | Cerastium arvense [24]
